Rows were chosen to be rich in hits. Some 2.9% of all compounds tested hit in one or more screens of this group.
OX1R antag-1 – blocks the human orexin 1 receptor. 330,000 tested, 0.43% active. inhibition, % at 5 µM. O43613. CHO/OX1R cells, Fluo-8 calcium fluorescence, orexin A. AID 434989;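 active = inhibition above its plate's threshold, mean inhibition of all tested compounds on the plate plus 3 SD, cut at about 37% in these data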;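 also: 0% = orexin A challenge wells and 100% = SB-334867-A antagonist wells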
Target sequence (O43613 whole entry, looked up): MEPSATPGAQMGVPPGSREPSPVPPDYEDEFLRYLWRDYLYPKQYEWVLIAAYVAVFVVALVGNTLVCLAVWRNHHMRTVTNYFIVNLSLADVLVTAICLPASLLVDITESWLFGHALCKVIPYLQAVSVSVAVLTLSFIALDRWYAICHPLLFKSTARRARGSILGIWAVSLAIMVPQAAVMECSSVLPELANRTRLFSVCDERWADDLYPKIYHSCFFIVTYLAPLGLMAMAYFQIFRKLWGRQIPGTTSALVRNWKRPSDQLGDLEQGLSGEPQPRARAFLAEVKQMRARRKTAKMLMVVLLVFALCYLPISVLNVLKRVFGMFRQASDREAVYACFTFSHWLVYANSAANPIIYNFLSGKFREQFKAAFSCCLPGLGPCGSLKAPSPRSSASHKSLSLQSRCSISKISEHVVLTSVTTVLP
OX1R antag-2 – OX1R (human) antagonism; OX1R-expressing cells, FRET antagonist read-out; O43613; inhibition, % at 6.6 µM; 330,000 tested, 1.8% active; in the data active = inhibition mostly above about 38%, no sharp cut-off; inactive = mostly below about 40%;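 also: 0% = agonist challenge alone and 100% = reference antagonist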
CHO-K1 Ca PAM – counter-screen for M1 PAMs: effect in parental CHO-K1 cells; ATP EC20, Fluo-8 calcium fluorescence; 0% at ATP EC20, 100% at ATP max; activation, % at 3 µM; 360,000 tested, 0.02% active;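 active = activation above the run cutoff, the mean activation of all test compounds plus 3 SD, cut at about 40% in these data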;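 also: peak over basal fluorescence ratio in a 140 s read after ATP addition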
M1 ag parental – M1 agonist counterscreen hit in parental CHO-K1 cells; 360,000 tested, 0.48% active; AID 602248; Fluo-8 calcium fluorescence; scaled to maximal ATP response, vehicle zero; activation, % at 3 µM; in the data active = activation above about 15%;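 also: untransfected CHO-K1 host cells lacking M1 receptor as counterscreen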
CHO-K1 Ca antag – counter-screen for M1 antagonists: effect in parental CHO-K1 cells. ATP-induced calcium, Fluo-8 fluorescence. inhibition, % at 3 µM. AID 602250. 360,000 tested, 0.6% active;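 active = inhibition above a per-plate cutoff, the plate's mean sample inhibition plus 3 SD, cut at about 24% in these data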;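 also: 0% = DMSO plus EC80 ATP and 100% = DMSO alone without ATP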
CHO parental Ca – counter-screen: ATP calcium response change in parental CHO cells; 330,000 tested, 0.63% active; parental CHO-K1, ATP-induced calcium, Fluo-8 fluorescence; inhibition, % at 5.6 µM;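 active = inhibition above that plate's mean sample inhibition plus 3 SD, cut at about 26% in these data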;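 also: 0% = ATP-challenged DMSO wells and 100% = DMSO wells without ATP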
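material = parental CHO cells | also added = ATP as calcium-mobilizing challenge | dosing = single point at 5.6 µM | detection = intracellular calcium via Fluo-8 no-wash fluorescent dye | read-out = % inhibition | benchmarks = low control ATP plus DMSO, high control DMSO only | repeats = one well per compound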
OX1R Ca confirm – OX1R (human) antagonism, confirmed; shares compounds with OX1R antag-1; CHO/OX1R cells, orexin A calcium Fluo-8 fluorescence; inhibition, % at 5 µM; 1,100 tested, 38% active; in the data active = inhibition above about 29%;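 also: 0% = agonist challenge alone and 100% = reference antagonist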
CHO Ca counter – signal in parental CHO cells, OX1R antagonist counter-screen; inhibition, % at 5.6 µM; shares compounds with OX1R antag-1; 1,100 tested, 9.3% active; parental CHO-K1, ATP-induced calcium, Fluo-8 fluorescence; AID 492965;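 active = inhibition above a per-plate limit, the mean inhibition of that plate's test compounds plus 3 SD, cut at about 25% in these data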;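 also: 0% = ATP challenge with DMSO and 100% = DMSO without ATP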
Active calls of the source: *; nt = no result given.

SMILES	OX1R antag-1	OX1R antag-2	CHO-K1 Ca PAM	M1 ag parental	CHO-K1 Ca antag	CHO parental Ca	OX1R Ca confirm	CHO Ca counter
CCn1c(SCC(=O)N2CCCC2)nc2ccccc2c1=O	33.7*	16.4	13.1	8.5	-2.2	-21.8	-0.4	-8.1
C=CCN1C(=O)c2cccc3c(N4CCCCC4)ccc(c23)C1=O	6.3	31.5	1.8	10.8	10.6	15.9	nt	nt
Cc1ccc(C)c(CNc2ccc(S(=O)(=O)N3CCCCC3)cc2)c1	44.1*	2.7	3.1	1.3	-6.9	7.5	-6.3	53.1*
C/C(=N\N=C(/N)c1nonc1N)c1ccc2c(c1)OCO2	-1.1	6.2	-3.1	1.7	-9.6	-4.3	nt	nt
O=C1NC[C@@H](CCCCN2C[C@H](Cc3ccc(O)cc3)N(CCC3CCCCC3)C(=O)C2=O)N(CC2CCCCC2)C1=O	nt	nt	-7.9	0.9	16.7	nt	nt	nt
COc1ccc(CNC(=O)C(c2ccc(C)o2)N(Cc2cccs2)C(=O)Cc2cccs2)cc1 (stereo not drawn)	46.3*	63.5	7.4	6.4	7.6	13.1	9.4	-3.8
O=C(CCNC(=O)c1ccc(Br)o1)NC1CCCC1	22.6	2.0	16.7	0.8	-7.8	-4.8	7.5	-18.5
O=S(=O)(c1ccc(N2CCN(c3ccc(F)cc3)CC2)cc1)N1CCCC1	-7.6	3.8	1.5	0.5	-2.7	-14.9	nt	nt
CCCN1C(=O)/C(=C/C=C2\N(CC)c3ccccc3C2(C)C)SC1=S	36.7	3.8	13.7	3.5	-1.3	18.8	55.5*	51.9*
COc1cc(C#N)c(NC(=O)CN2CCC(C(N)=O)CC2)cc1OC	7.1	19.5	7.5	-0.4	-4.8	1.8	nt	nt
CCC(C)(C)NC(=O)c1ccc(Sc2nncn2C)c([N+](=O)[O-])c1	-15.8	28.9	6.6	0.0	-3.5	-4.8	nt	nt
CC1=C(C(=O)N(C(C)C)C(C)C)CC(CC(=O)NC2CCCC2)C(=O)N1Cc1ccc(F)cc1 (stereo not drawn)	nt	nt	3.9	-0.5	12.5	nt	nt	nt
Cc1c(Nc2cc(Cl)c3nonc3c2[N+](=O)[O-])c(=O)n(-c2ccccc2)n1C	nt	nt	-0.2	-0.2	9.1	nt	nt	nt
O=C(NC1CC1)C1=C[C@@H](c2c[nH]c3ccccc23)C[C@@H](OCc2ccc(CO)cc2)O1	9.3	10.7	-2.9	0.3	0.2	10.8	nt	nt
O=C(Nc1ccccc1)c1cn(CCBr)cn1	4.7	4.5	5.9	0.3	-10.2	-3.0	nt	nt
CCOC(=O)c1nn(-c2ccc(C)c(Cl)c2)c(=O)c(C#N)c1C	-35.6	28.4	-1.1	-0.5	4.4	-17.8	nt	nt
CC(C)=CCOc1c2ccoc2c(OCC=C(C)C)c2oc(=O)ccc12	54.5*	12.6	-0.6	-0.1	-1.2	-3.9	4.7	53.4*
Cc1cc(NC(=O)CCC(=O)N(CC2CCCO2)C(C(=O)NC2CCCC2)c2cccnc2)no1 (stereo not drawn)	-16.2	7.5	-22.3	0.5	-14.0	-15.3	nt	nt
COc1ccc(NC(=O)CCc2nc(-c3ccc(C)cc3)no2)cc1Cl	34.3	56.5	3.4	5.7	5.5	15.9	5.4	5.8
COCCNS(=O)(=O)c1ccc(F)c(OC)c1	-11.7	1.4	-2.5	-0.1	-3.1	-1.8	nt	nt
N#CCc1ccc(NC(=O)Nc2cccc(Cl)c2)cc1	36.2	40.0	2.1	10.5	20.6	13.0	17.6	33.9*
Cn1c(CCCOc2ccc(Cl)cc2Cl)nnc1SCC(=O)Nc1nccs1	38.4	14.2	21.9	10.8	-7.1	3.0	6.9	-4.9
Cc1c(NS(=O)(=O)c2cccs2)cccc1-c1nc2cccnc2s1	5.7	34.0	18.9	3.7	-5.1	-14.4	nt	nt
CC(C)=CCC/C(C)=C/CNC(=O)C[C@H]1C[C@H](C(=O)N2CCCCC2)[C@@]2(C)c3[nH]c4cc(CCC(=O)N(C)C)ccc4c3CCN2C1=O	49.5*	28.4	1.7	0.4	-6.6	-13.3	21.2	-11.4
COc1ccc(-c2cn3c(C)c(C(=O)Nc4cccc(NC(C)=O)c4)sc3n2)cc1	30.1	23.8	-6.5	4.1	7.5	14.6	12.4	-1.6
SMILES	OX1R antag-1	OX1R antag-2	CHO-K1 Ca PAM	M1 ag parental	CHO-K1 Ca antag	CHO parental Ca	OX1R Ca confirm	CHO Ca counter
CC(C)=C(NC(=O)c1ccccc1)C(=O)NC(Cc1ccccc1)C(=O)O (stereo not drawn)	-10.2	14.7	-6.9	0.1	-14.8	0.1	nt	nt
CCNC(=O)COC(=O)/C=C/c1ccccc1[N+](=O)[O-]	-19.5	52.3	21.3	0.5	-7.5	-3.4	nt	nt
O=C1C2C3C=CC(C4CC34)C2C(=O)N1/N=C/c1ccc([N+](=O)[O-])o1 (stereo not drawn)	-10.8	56.7	-12.8	-0.4	11.6	-4.6	nt	nt
c1csc(-c2nn3c(C4CCCCC4)nnc3s2)c1	nt	nt	-0.5	-0.2	-20.1	nt	nt	nt
CC(=O)c1ccc(OC(=O)c2nc(-c3ccccc3)oc2C)cc1	-8.6	12.9	4.6	0.8	13.8	-5.0	nt	nt
COc1ccc(OC)c(CCNC(=O)c2ccc3c(c2)N(Cc2ccc(F)cc2)CCS3)c1	27.4	28.6	-5.8	-0.6	-7.7	-17.1	nt	nt
O=C(c1cc(COc2ccc3ncccc3c2)on1)N1CCCC(O)C1 (stereo not drawn)	-7.7	29.4	9.7	10.5	-3.0	-2.9	nt	nt
Cc1c(Br)c([N+](=O)[O-])nn1C(C)C(=O)N1CCc2ccccc2C1 (stereo not drawn)	-10.2	28.6	6.5	3.4	-6.1	-13.4	nt	nt
Cc1ccc(OCCC(=O)OCC(=O)c2ccc3c(c2)NC(=O)CO3)cc1	35.0	-1.1	-4.5	6.3	-10.7	11.8	7.9	-0.6
CC(C)(C)OC(=O)N1CCC[C@H]1C(=O)N1CCC[C@H]1C(=O)NCc1ccncc1	nt	nt	11.4	0.3	-8.9	nt	nt	nt
COc1cc(Cn2c(N)c(C#N)c3nc4ccccc4nc32)cc(OC)c1	27.8	27.9	-1.7	0.7	4.9	19.5	32.8*	5.5
O=C(c1cc(Br)ccc1O)N1CCN(S(=O)(=O)Cc2ccccc2)CC1	-6.5	0.1	9.2	3.2	-2.2	-20.1	nt	nt
COc1ccc(CNC(=O)COC(=O)[C@H](Cc2c[nH]c3ccccc23)NC(=O)c2cccs2)cc1	48.8*	13.3	9.0	2.2	5.2	12.0	59.6*	10.4
Cc1cc(OCc2cc(C(=O)N3CCN(C)C(=O)[C@@H]3C)no2)cc(C)c1Cl	43.2*	22.8	-9.8	14.9	10.1	25.2	16.5	28.5*
CCC(C)NS(=O)(=O)c1ccc(S(=O)(=O)N(CC(=O)Nc2ccccc2)Cc2ccco2)cc1 (stereo not drawn)	49.0*	3.8	15.6	9.6	-9.3	-1.1	0.5	-5.2
NC1=NC(=O)C(c2ccccc2)(c2ccccc2)S1	nt	nt	6.5	-0.4	-4.9	nt	nt	nt
CCOc1ccc(S(=O)(=O)N2CCN(C(=O)c3cc(-c4ccccc4)nn3-c3ccccc3)CC2)cc1	-23.1	15.0	-0.8	0.1	4.6	-14.7	nt	nt

High-throughput results deposited in PubChem by The Scripps Research Institute Molecular Screening Center.
